Experiments:
[1] = Cmax in po dosed Sprague-Dawley rat; format: ADME, organism-based; set-up: route oral; settings: in vivo
Plasma [2] = assay: Fraction unbound in human plasma at 5 uM after 4 hrs by equilibrium dialysis method; format: ADME, cell-free
Summary of the method: (§1)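 Fraction unbound determined in plasma from rat, cynomolgus monkey and human.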

Plasma [3] = assay: Fraction unbound in Sprague-Dawley rat plasma at 5 uM after 4 hrs by equilibrium dialysis method; format: ADME, cell-free; summary of the method: as §1
[4] = Tmax in po dosed Sprague-Dawley rat; format: ADME, organism-based; settings: in vivo
[5] = Fraction unbound in Sprague-Dawley rat brain at 5 uM after 4 hrs by equilibrium dialysis method; format: ADME, tissue-based
Summary of the method: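 Nonspecific binding measured in rat brain homogenate to give unbound fraction in brain (fu,br).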

[6] = target: Cannabinoid receptor 1 (Homo sapiens) (UniProt P21554); assay: Binding affinity to human CB1 receptor at 10 uM by radioligand binding assay relative to control
Sequence of Cannabinoid receptor 1 (Homo sapiens) (P21554 whole entry): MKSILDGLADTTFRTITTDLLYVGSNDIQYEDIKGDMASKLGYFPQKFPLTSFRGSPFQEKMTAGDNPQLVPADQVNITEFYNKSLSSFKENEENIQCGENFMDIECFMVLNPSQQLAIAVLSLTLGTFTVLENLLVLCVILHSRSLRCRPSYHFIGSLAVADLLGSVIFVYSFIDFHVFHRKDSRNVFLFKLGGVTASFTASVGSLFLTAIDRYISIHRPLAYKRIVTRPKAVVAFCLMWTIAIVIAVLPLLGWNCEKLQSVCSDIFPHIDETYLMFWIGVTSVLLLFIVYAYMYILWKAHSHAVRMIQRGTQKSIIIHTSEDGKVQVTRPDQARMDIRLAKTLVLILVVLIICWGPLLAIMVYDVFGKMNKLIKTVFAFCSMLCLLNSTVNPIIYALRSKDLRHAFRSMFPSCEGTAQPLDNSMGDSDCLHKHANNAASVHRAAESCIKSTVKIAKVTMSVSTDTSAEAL

[7] = target: Muscarinic acetylcholine receptor M3 (Homo sapiens, UniProt P20309); assay: Negative allosteric modulation of human muscarinic acetylcholine receptor M3 expressed in CHO cells assessed as inhibition of acetylcholine-induced calcium mobilization incubated for 150 secs prior to acetylcholine induction by Fluo-4 AM staining-based fluorescence assay; format: functional, cell-based
Sequence of Muscarinic acetylcholine receptor M3 (Homo sapiens, UniProt P20309) (P20309 whole entry): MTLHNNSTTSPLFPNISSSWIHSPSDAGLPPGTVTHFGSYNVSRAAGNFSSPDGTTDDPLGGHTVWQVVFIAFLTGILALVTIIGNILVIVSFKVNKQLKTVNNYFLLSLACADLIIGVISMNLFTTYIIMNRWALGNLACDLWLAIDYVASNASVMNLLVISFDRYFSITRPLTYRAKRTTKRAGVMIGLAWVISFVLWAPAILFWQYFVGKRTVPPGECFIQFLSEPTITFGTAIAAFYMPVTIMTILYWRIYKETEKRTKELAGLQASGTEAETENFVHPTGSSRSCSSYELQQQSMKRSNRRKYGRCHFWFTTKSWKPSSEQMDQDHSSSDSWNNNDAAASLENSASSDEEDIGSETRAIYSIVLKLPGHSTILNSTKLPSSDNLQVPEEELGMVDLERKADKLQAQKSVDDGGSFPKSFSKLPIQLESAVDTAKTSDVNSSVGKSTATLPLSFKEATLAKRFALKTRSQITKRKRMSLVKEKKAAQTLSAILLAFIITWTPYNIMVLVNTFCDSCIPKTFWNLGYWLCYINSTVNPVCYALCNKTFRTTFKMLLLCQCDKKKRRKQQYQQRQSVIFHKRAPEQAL

[8] = Elimination half life in Sprague-Dawley rat at 1 mg/kg, iv; format: ADME, organism-based; set-up: dose 1 mg/kg, route intravenous; settings: in vivo, read-out: beta t1/2 (converted)
[9] = Plasma clearance in Sprague-Dawley rat at 1 mg/kg, iv; format: ADME, organism-based; set-up: dose 1 mg/kg, route intravenous
Plasma [10] = assay: Fraction unbound in cynomolgus monkey plasma at 5 uM after 4 hrs by equilibrium dialysis method; format: ADME, cell-free, Macaca fascicularis; summary of the method: as §1
[11] = Ratio of unbound brain to plasma partition coefficient in Sprague-Dawley rat at 10 mg/kg, po measured at 1 hr; format: ADME, organism-based; set-up: dose 10 mg/kg, route oral
Summary of the method: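 Oral CNS distribution study in male Sprague-Dawley rats (n=2), 10 mg/kg; brain and plasma sampled one hour post-dose. Total (Kp) and unbound (Kp,uu) brain-plasma partition coefficients calculated, with unbound fractions from plasma and brain homogenate binding.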

Cynomolgus monkey = assay: Volume of distribution at steady state in cynomolgus monkey at 1 mg/kg, iv; format: ADME, organism-based, Macaca fascicularis; set-up: dose 1 mg/kg, route intravenous; settings: in vivo
Cytochrome P450 3A4 = Cytochrome P450 3A4 (Homo sapiens, UniProt P08684); assay: Inhibition of CYP3A4 in human liver microsomes using midazolam as substrate preincubated for 15 mins followed by NADPH addition measured after 8 mins by LC/MS/MS analysis; format: ADME
Sequence of Cytochrome P450 3A4 (P08684 whole entry): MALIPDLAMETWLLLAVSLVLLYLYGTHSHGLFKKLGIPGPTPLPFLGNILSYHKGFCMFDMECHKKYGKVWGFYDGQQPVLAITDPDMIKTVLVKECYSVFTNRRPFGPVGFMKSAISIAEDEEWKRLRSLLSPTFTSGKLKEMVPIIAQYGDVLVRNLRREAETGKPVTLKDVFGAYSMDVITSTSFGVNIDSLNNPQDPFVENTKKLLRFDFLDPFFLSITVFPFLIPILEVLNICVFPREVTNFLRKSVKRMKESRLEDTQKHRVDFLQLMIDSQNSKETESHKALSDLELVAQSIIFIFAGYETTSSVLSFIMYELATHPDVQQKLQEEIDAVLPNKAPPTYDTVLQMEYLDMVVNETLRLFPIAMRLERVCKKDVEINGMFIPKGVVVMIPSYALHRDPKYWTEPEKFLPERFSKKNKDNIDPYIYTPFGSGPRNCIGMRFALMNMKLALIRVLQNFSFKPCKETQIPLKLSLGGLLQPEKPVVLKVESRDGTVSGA

[12] = target: Muscarinic acetylcholine receptor M3 (Rattus norvegicus, UniProt P08483); assay: Negative allosteric modulation of rat muscarinic acetylcholine receptor M3 expressed in CHO cells assessed as inhibition of acetylcholine-induced calcium mobilization incubated for 150 secs prior to acetylcholine induction by Fluo-4 AM staining-based fluorescence assay; format: functional, cell-based
Sequence of Muscarinic acetylcholine receptor M3 (Rattus norvegicus, UniProt P08483) (P08483 whole entry): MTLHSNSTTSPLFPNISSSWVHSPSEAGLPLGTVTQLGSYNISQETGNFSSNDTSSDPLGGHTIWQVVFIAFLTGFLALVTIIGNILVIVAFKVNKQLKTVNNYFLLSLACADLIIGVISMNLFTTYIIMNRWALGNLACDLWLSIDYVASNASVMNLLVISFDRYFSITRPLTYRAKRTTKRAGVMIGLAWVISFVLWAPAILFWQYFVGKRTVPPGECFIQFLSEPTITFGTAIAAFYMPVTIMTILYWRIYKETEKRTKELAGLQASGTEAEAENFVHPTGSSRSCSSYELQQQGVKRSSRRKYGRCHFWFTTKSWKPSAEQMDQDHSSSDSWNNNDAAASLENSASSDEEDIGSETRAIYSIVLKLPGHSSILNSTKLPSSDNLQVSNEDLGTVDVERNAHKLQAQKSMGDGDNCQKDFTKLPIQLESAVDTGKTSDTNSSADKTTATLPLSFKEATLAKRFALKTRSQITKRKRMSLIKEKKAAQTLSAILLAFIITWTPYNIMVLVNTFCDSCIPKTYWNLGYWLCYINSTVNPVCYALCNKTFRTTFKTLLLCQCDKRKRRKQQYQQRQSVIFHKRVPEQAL

[13] = target: T1, Muscarinic acetylcholine receptor M2 (Rattus norvegicus, UniProt P10980); assay: Negative allosteric modulation of rat muscarinic acetylcholine receptor M2 expressed in CHO cells assessed as inhibition of acetylcholine-induced calcium mobilization incubated for 150 secs prior to acetylcholine induction by Fluo-4 AM staining-based fluorescence assay; format: functional, cell-based
T1 sequence (P10980 whole entry): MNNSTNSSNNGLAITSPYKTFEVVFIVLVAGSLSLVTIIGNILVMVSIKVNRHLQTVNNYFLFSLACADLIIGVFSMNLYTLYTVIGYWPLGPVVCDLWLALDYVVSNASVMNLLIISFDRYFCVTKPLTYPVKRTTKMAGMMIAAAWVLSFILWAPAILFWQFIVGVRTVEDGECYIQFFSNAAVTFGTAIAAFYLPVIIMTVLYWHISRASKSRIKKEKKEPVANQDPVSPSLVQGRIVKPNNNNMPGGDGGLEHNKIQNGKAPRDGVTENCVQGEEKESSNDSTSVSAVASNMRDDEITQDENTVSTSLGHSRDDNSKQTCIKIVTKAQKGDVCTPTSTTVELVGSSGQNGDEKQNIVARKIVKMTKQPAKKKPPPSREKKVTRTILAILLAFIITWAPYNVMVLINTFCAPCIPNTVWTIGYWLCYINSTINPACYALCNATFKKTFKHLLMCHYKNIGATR

Rattus norvegicus = assay: Volume of distribution at steady state in Sprague-Dawley rat at 1 mg/kg, iv; format: ADME, organism-based; set-up: dose 1 mg/kg, route intravenous; settings: in vivo
[14] = target: T2, Muscarinic acetylcholine receptor M5 (Homo sapiens) (UniProt P08912); assay: Negative allosteric modulation of human muscarinic acetylcholine receptor M5 expressed in CHO cells assessed as reduction of acetylcholine-induced calcium mobilization at 10 uM incubated for 150 secs prior to acetylcholine induction by Fluo-4 AM staining-based fluorescence assay relative to control; format: functional, cell-based; set-up: scale not given: the % may be the effect or the level left
T2 sequence (whole entry): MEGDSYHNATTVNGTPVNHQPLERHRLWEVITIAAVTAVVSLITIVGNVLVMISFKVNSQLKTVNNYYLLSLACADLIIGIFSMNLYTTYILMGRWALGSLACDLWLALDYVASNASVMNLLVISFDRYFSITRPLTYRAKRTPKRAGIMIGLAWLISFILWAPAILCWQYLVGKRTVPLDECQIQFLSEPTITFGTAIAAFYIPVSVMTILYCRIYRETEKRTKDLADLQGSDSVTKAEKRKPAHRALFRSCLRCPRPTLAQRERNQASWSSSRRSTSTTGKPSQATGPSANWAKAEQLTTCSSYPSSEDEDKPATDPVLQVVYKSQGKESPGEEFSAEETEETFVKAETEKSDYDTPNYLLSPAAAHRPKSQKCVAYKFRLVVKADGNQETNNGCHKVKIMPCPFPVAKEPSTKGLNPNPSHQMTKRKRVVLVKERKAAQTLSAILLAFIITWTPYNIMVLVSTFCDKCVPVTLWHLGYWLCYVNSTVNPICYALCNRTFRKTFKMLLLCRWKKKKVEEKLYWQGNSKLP

[15] = target: T3, Muscarinic acetylcholine receptor M5 (Homo sapiens, UniProt P08912); assay: Negative allosteric modulation of human muscarinic acetylcholine receptor M5 expressed in CHO cells assessed as inhibition of acetylcholine-induced calcium mobilization incubated for 150 secs prior to acetylcholine induction by Fluo-4 AM staining-based fluorescence assay; format: functional, cell-based
T3 sequence (P08912 whole entry): T2 sequence (whole entry)

[16] = target: T4, Muscarinic acetylcholine receptor M5 (Rattus norvegicus, UniProt P08911); assay: Negative allosteric modulation of rat muscarinic acetylcholine receptor M5 expressed in CHO cells assessed as inhibition of acetylcholine-induced calcium mobilization incubated for 150 secs prior to acetylcholine induction by Fluo-4 AM staining-based fluorescence assay; format: functional, cell-based
T4 sequence (P08911 whole entry): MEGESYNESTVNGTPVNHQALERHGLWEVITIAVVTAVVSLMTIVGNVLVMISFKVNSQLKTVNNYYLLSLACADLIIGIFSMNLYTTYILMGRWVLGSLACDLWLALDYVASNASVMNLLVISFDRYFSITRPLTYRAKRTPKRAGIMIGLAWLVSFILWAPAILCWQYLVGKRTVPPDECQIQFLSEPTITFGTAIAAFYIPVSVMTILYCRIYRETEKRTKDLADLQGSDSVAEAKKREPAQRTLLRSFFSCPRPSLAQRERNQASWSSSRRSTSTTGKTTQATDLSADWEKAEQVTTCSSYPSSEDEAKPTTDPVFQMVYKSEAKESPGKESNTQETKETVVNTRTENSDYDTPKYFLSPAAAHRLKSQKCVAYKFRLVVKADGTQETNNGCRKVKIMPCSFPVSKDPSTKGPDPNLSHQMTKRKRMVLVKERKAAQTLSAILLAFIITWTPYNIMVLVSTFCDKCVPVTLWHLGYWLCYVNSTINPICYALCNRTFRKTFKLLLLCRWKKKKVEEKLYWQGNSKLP

Cmax [1]	Fu (Plasma [2])	Fu (Plasma [3])	Tmax [4]	Fu [5]	inhibition [6]	IC50 [7]	half-life [8]	clearance [9]	Fu (Plasma [10])	K(p,uu,brain) [11]	Vdss (Cynomolgus monkey)	IC50 (Cytochrome P450 3A4)	IC50 [12]	IC50 [13]	Vdss (Rattus norvegicus)	Activity [14]	IC50 [15]	IC50 [16]	Compound
1.4 µM	0.013	0.029	7 h	0.003	66%	> 30 µM	80 h	0.15 L/h/kg	0.001	0.2	1.9 L/kg	16 µM	> 30 µM	> 30 µM	16 L/kg				O=C(c1ccc(F)c(F)c1)N1CCN2C(=O)c3ccccc3[C@@]12c1ccc(Cl)cc1
						> 30 µM							> 30 µM	> 30 µM		0%	1.05 µM	2.1 µM	O=C(c1ccc(F)c(F)c1)N1CCN2C(=O)c3ccccc3C12c1ccccc1 (configuration not stated)
